Key:
[1] = Growth inhibition of mouse Hepa-1c1c7 cells; format: functional, cell-based
[2] = Chemoprevention index, ratio of IC50 for mouse Hepa-1c1c7 cells to drug level required to double quinone reductase activity in mouse Hepa-1c1c7 cells; format: functional
tissue or blood = conditions: Mus musculus, Mammary gland, read-out: INH
[3] = Inhibition of 7,12-dimethylbenz[a]anthracene-induced […] lesions in mouse mammary organ culture model at 10 ug/ml; format: functional; conditions: Mammary gland
Summary of the method: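 Mouse mammary glands in organ culture with 7,12-dimethylbenz[a]anthracene-induced preneoplastic lesions. Samples were tested at 10 µg/mL, with sulforaphane at 1 µg/mL as positive control. The read-out was percent inhibition of lesion formation.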

Row | SMILES | IC50 [1] | Ratio [2] | inhibition at 1 µg/mL (tissue or blood) | inhibition at 10 µg/mL [3]
1 | COc1cc(C2Oc3c(OC)cc(/C=C/C=O)cc3C2CO)ccc1O (racemic) | 48.5 µM | 3.2 |  | 
2 | C[S+]([O-])CCCCN=C=S (centres undefined) [SULFORAPHANE] | 27.3 µM | 7.2 | 83.7% | 
3 | O=C(/C=C/c1ccc(O)cc1)c1ccc(O)cc1O [ISOLIQUIRITIGENIN] | 27.3 µM | 7.2 |  | 76%
4 | COc1cc(/C=C2\Oc3cc(O)ccc3C2=O)ccc1O | 34.6 µM | 5.4 |  | 48.2%
5 | O=C1/C(=C/c2ccc(O)c(O)c2)Oc2cc(O)ccc21 [SULFURETIN] | 78.5 µM | 3.8 |  | 58.5%
